From ChEMBL document CHEMBL3588757, “Structure-based design, synthesis and biological testing of piperazine-linked bis-epipodophyllotoxin etoposide analogs” (Bioorg Med Chem, 2015) come the findings set out here.

One experiment concerns UACC-257. Kind of experiment: Cytotoxicity against human UACC257 cells by SRB assay. The experiment is classed as functional. The essentials:
(§1)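 NCI-60 panel screen; 5-dose testing giving GI50 per cell line, plus a single 10 µM one-dose test. Method details not given beyond the NCI screen.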

Another experiment has as its system SF-539. The experiment can be described thus: Cytotoxicity against human SF539 cells assessed as cell growth at 50 uM by SRB assay. The experiment is classed as functional. To be noted: read-out: Activity. (In general: The SRB assay estimates cell density from bound dye.)
Another experiment deals with NCI-H226. The experiment can be described thus: Cytotoxicity against human NCI-H226 cells by SRB assay. The experiment is classed as functional. In a few lines:
as §1

The next experiment deals with HOP-92. The experiment can be described thus: Cytotoxicity against human HOP92 cells assessed as cell growth at 5 uM by SRB assay. It is filed as functional. To be noted: read-out: Activity. In a few lines: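 Measured in the NCI-60 human tumour cell line panel using five-dose testing. Growth was recorded at each dose for each cell line, and a GI50 was derived for each line.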

The next experiment deals with SF-295. The experiment can be described thus: Cytotoxicity against human SF295 cells by SRB assay. The experiment is classed as functional. The essentials: as §1
The target in experiment [1] is DNA topoisomerase 2-alpha (Homo sapiens) (UniProt P11388). The experiment can be described thus: Inhibition of full-length human recombinant topoisomerase 2-alpha-mediated decatenation activity of kDNA at >10 uM by ethidium bromide based gel-assay.
Experiment [2] relates to K562. The experiment can be described thus: Induction of apoptosis in human K562 cells assessed as increase in caspase 3/7 activity at 1 uM by luminescence analysis. It is filed as functional, cell-based. The following applies: TDE = time-dependent effect. The essentials: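 K562 cells at 2 × 10^5 cells/mL treated with vehicle or 1 µM compound for 24 or 48 h. Lysates assayed with a luminogenic DEVD-aminoluciferin caspase-3/7 substrate and read by luminescence. Four wells (eight for control); unpaired t-test vs control; repeated on two days.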

Experiment [3] deals with K562. Kind of experiment: Induction of apoptosis in human K562 cells assessed as increase in proportion of apoptotic and apoptotic/necrotic cells at 1 uM after 24 to 48 hrs by annexin V-FITC/propidium iodide staining based two-color fluorescence flow cytometry. The experiment is classed as functional, cell-based. In a few lines:
(§2)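 K562 cells (1 × 10^6/mL), untreated or given 1 µM compound (10 µM etoposide control) at 37 °C for 24 h or 48 h. Annexin V-FITC plus propidium iodide two-colour flow cytometry. Cells are scored as viable, apoptotic-only (annexin+/PI−), apoptotic/necrotic (annexin+/PI+) or necrotic.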

Experiment [4] relates to CHO. Kind of experiment: Induction of apoptosis in CHO cells assessed as increase in sub-G0/G1 cell population at 1 uM after 49 hrs by propidium iodide staining based flow cytometry. The experiment is classed as functional. The following applies: Cricetulus griseus. In a few lines: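 CHO cells grown to confluence in α-MEM/10% FCS, serum-starved 48 h (0% FCS), then seeded at 2 × 10^5 cells/mL and repleted with 10% FCS. Continuously treated from repletion with 1 µM compound (10 µM etoposide, DMSO control) for various times. Propidium iodide DNA staining, flow cytometric phase distribution including sub-G0/G1.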
Background: A flow cytometer gives signals particle by particle.

In experiment [5] the test system is CHO. The experiment can be described thus: Induction of cell cycle arrest in CHO cells assessed as accumulation at G2/M phase at 1 uM by propidium iodide staining based flow cytometry. It is filed as functional. The following applies: Cricetulus griseus.
For the next experiment, the system named is SN12C. The experiment can be described thus: Cytotoxicity against human SN12C cells assessed as cell growth at 50 uM by SRB assay. The following applies: read-out: Activity. The experiment is classed as functional.
In experiment [6] the target is DNA topoisomerase 2-alpha (Homo sapiens) (UniProt P11388). The experiment can be described thus: Inhibition of full-length human recombinant topoisomerase 2-alpha assessed as conversion of […] DNA at 100 uM by ethidium bromide based gel-assay.
In experiment [7] the test system is K562. The experiment can be described thus: Induction of apoptosis in human K562 cells assessed as decrease in proportion of viable cells at 1 uM after 24 to 48 hrs by annexin V-FITC/propidium iodide staining based two-color fluorescence flow cytometry. It is filed as functional, cell-based. In a few lines:
as §2

The test system of a further experiment is SK-OV-3. The experiment can be described thus: Cytotoxicity against human SKOV3 cells assessed as cell growth at 50 uM by SRB assay. The experiment is classed as functional. The following applies: read-out: Activity.
[8] abbreviates: read-out: LC50 (the source's name).
Where [9] appears, read: read-out: pLC50 (the source's name) (converted).

The source made the active and inactive calls. The rule behind the calls is not given here. Some results are limits rather than exact numbers.

Sequence of DNA topoisomerase 2-alpha (Homo sapiens) (P11388 whole entry): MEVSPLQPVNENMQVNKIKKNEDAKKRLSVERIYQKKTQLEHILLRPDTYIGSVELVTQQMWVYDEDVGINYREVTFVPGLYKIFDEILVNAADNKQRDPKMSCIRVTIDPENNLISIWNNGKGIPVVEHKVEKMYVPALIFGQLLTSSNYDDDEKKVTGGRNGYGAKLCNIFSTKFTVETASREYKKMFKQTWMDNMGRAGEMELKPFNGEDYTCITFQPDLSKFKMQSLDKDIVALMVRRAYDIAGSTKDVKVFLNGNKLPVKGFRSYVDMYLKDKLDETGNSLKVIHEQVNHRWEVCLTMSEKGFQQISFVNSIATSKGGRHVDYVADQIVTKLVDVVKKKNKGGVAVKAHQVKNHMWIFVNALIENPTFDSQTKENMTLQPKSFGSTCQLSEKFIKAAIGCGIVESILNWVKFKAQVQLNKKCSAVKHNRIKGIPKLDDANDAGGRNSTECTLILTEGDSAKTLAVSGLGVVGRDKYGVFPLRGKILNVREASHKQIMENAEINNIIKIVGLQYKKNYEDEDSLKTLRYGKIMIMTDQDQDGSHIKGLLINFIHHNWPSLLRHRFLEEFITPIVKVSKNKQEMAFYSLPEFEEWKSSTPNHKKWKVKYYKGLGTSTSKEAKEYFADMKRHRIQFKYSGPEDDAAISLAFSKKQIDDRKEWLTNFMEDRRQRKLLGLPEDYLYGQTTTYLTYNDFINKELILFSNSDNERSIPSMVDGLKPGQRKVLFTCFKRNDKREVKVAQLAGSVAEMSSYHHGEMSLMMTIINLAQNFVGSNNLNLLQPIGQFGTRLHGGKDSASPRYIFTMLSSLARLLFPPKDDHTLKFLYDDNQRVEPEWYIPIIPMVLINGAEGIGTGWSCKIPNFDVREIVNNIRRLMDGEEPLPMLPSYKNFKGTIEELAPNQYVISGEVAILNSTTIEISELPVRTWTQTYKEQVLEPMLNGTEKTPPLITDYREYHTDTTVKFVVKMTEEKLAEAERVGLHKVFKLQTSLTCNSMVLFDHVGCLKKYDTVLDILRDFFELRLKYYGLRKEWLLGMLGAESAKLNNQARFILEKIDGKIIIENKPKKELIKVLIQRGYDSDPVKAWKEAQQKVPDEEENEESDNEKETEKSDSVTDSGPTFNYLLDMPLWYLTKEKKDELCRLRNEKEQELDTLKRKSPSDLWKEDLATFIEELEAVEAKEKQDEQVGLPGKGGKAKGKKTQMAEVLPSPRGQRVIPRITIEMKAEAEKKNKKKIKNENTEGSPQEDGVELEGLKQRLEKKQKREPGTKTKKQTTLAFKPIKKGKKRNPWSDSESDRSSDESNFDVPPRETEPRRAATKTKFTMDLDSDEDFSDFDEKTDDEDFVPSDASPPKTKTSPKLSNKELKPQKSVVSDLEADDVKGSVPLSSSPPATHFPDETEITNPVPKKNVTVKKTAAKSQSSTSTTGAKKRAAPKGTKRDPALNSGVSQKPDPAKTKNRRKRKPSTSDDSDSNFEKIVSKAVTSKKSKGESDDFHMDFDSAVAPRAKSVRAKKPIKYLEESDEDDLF

As to `COc1cc([C@@H]2c3cc4c(cc3[C@@H](NC(=O)CN3CCN(CCCCCCN5CCN(CC(=O)N[C@@H]6c7cc8c(cc7[C@@H](c7cc(OC)c(O)c(OC)c7)[C@H]7C(=O)OC[C@@H]76)OCO8)CC5)CC3)[C@H]3COC(=O)[C@H]23)OCO4)cc(OC)c1O`, the GI50 in the experiment on UACC-257 (read-out: GI50) was 18.9 µM; in the experiment with UACC-257 (read-out: pGI50 (converted)), 19.1 µM; in the experiment on NCI-H226 (read-out: GI50) it was 5.42 µM; in the experiment on NCI-H226 (read-out: pGI50 (converted)), 5.37 µM; with SF-295 (read-out: GI50), 4.92 µM; in the experiment on SF-295 (read-out: pGI50 (converted)), 4.9 µM. For the same compound, the CC50 is over 50 µM in the experiment with UACC-257 (setting [8]); over 50.1 µM in the experiment with UACC-257 (setting [9]); over 50 µM with NCI-H226 (setting [8]); over 50.1 µM in the experiment with NCI-H226 (setting [9]); over 50 µM in the experiment with SF-295 (setting [8]); over 50.1 µM in the experiment with SF-295 (setting [9]). For the same compound, the TGI in the experiment on UACC-257 (read-out: TGI) is over 50 µM; with UACC-257 (read-out: pTGI (converted)), over 50.1 µM; in the experiment with NCI-H226 (read-out: TGI) it was 46.8 µM; in the experiment on NCI-H226 (read-out: pTGI (converted)), 46.8 µM; in the experiment with SF-295 (read-out: TGI) it was over 50 µM; in the experiment with SF-295 (read-out: pTGI (converted)), over 50.1 µM. For the same compound, the growth at 50 µM in the experiment on SF-539 was -38%. Further, in the experiment on HOP-92, the growth at 5 µM came out at 30%.
With `COc1cc([C@@H]2c3cc4c(cc3[C@@H](NC(=O)CN3CCN(CCCCCCCCCCN5CCN(CC(=O)N[C@@H]6c7cc8c(cc7[C@@H](c7cc(OC)c(O)c(OC)c7)[C@H]7C(=O)OC[C@@H]76)OCO8)CC5)CC3)[C@H]3COC(=O)[C@H]23)OCO4)cc(OC)c1O`, the “Inhibition of decatenation activity (qualitative)” value in experiment [1] is “Active”. The Activity entry in the experiment with K562 [2] is “tde”. In addition, the result in the experiment with K562 [3], with CHO [4], with CHO [5] and in the experiment on K562 [7] was Active. In addition, the GI50 in the experiment with UACC-257 (read-out: GI50) is 0.679 µM; in the experiment with UACC-257 (read-out: pGI50 (converted)), 0.676 µM; in the experiment on NCI-H226 (read-out: GI50), 0.469 µM; with NCI-H226 (read-out: pGI50 (converted)), 0.468 µM; in the experiment with SF-295 (read-out: GI50), 0.894 µM; in the experiment with SF-295 (read-out: pGI50 (converted)), 0.891 µM. Further, the CC50 with UACC-257 (setting [8]) was 2.63 µM; in the experiment with UACC-257 (setting [9]) it was 2.63 µM; with NCI-H226 (setting [8]), 22.6 µM; in the experiment with NCI-H226 (setting [9]), 22.4 µM; in the experiment on SF-295 (setting [8]), over 50 µM; in the experiment with SF-295 (setting [9]), over 50.1 µM. In addition, the TGI in the experiment on UACC-257 (read-out: TGI) was 1.34 µM; in the experiment on UACC-257 (read-out: pTGI (converted)), 1.35 µM; in the experiment with NCI-H226 (read-out: TGI), 9.32 µM; in the experiment with NCI-H226 (read-out: pTGI (converted)), 9.33 µM; with SF-295 (read-out: TGI) it was 9.49 µM; in the experiment on SF-295 (read-out: pTGI (converted)), 9.55 µM. For the same compound, the results for the growth at 50 µM in the experiment on SN12C and in the experiment with SK-OV-3 were -44% and -100%, respectively. For the same compound, the “Inhibition (qualitative activity call)” value in experiment [6] is “Active”. Besides, the growth at 5 µM in the experiment with HOP-92 was -9%.
